Assay results published in ChEMBL document CHEMBL3352237, “Synthesis and biological evaluation of novel peptide BF2 as an antibacterial agent against clinical isolates of vancomycin-resistant enterococci” (J Med Chem, 2014).

Key:
[1] = tested on: Enterococcus faecium; experiment: Bactericidal activity against vancomycin-resistant Enterococcus faecium clinical isolate 7/27 after 24 hrs by two-fold serial dilution method; assay type: functional; conditions: isolate 7/27, 24 h
[2] = tested on: Enterococcus; experiment: Antibacterial activity against vancomycin-resistant Enterococcus ATCC 51299 after overnight incubation by two-fold serial dilution method; assay type: functional
[3] = tested on: Enterococcus faecium; experiment: Antibacterial activity against vancomycin-resistant Enterococcus faecium clinical isolate 27/16917 after overnight incubation by two-fold serial dilution method; assay type: functional; conditions: isolate 27/1691
[4] = tested on: Enterococcus; experiment: Antibacterial activity against vancomycin-resistant Enterococcus ATCC 29212 after overnight incubation by two-fold serial dilution method; assay type: functional
[5] = tested on: Enterococcus faecium; experiment: Antibacterial activity against vancomycin-resistant Enterococcus faecium clinical isolate 23/240 after overnight incubation by two-fold serial dilution method; assay type: functional
[6] = Hemolytic activity against human RBC at 5 times MIC after 1 hr by spectrophotometry; assay type: ADME, cell-based, Erythrocyte; conditions: red blood cells, read-out: Activity
[7] = tested on: Enterococcus; experiment: Antibacterial activity against Enterococcus infected in Wistar albino rat assessed as reduction in cell count at MIC, iv after 1 hr relative to control; assay type: functional; design: scale not given: the % may be the effect or the level left
In short: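 Female Wistar albino rats, 40−45 days old, 125−150 g, 5 groups of 3. Enterococci were grown to log phase in MH broth, centrifuged at 1000g for 15 min, and diluted in PBS to 4 × 10^6 CFU/mL. Rats were inoculated i.v. and treated i.v. 1 h later with 12.5, 25 or 37.5 mg/kg peptide, PBS vehicle, or linezolid 25 mg/kg. Tail-vein blood taken 1 h post-treatment was plated on blood agar, incubated overnight at 37 °C, and colonies counted.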

[8] = tested on: Enterococcus faecalis; experiment: Bactericidal activity against vancomycin-resistant Enterococcus faecalis clinical isolate 5648 after 24 hrs by two-fold serial dilution method; assay type: functional; conditions: isolate 5648, 24 h
[9] = tested on: Enterococcus faecalis; experiment: Antibacterial activity against vancomycin-resistant Enterococcus faecalis clinical isolate 5814 after overnight incubation by two-fold serial dilution method; assay type: functional
[10] = tested on: Enterococcus; experiment: Bactericidal activity against vancomycin-resistant Enterococcus ATCC 51299 after 24 hrs by two-fold serial dilution method; assay type: functional; conditions: ATCC 51299, 24 h
[11] = tested on: Enterococcus faecium; experiment: Antibacterial activity against vancomycin-resistant Enterococcus faecium clinical isolate 16115 after overnight incubation by two-fold serial dilution method; assay type: functional
[12] = tested on: Enterococcus faecium; experiment: Antibacterial activity against vancomycin-resistant Enterococcus faecium clinical isolate 17301 after overnight incubation by two-fold serial dilution method; assay type: functional
[13] = tested on: Enterococcus faecalis; experiment: Antibacterial activity against vancomycin-resistant Enterococcus faecalis clinical isolate 5648 after overnight incubation by two-fold serial dilution method; assay type: functional
[14] = tested on: Enterococcus faecium; experiment: Antibacterial activity against vancomycin-resistant Enterococcus faecium clinical isolate 15/213 after overnight incubation by two-fold serial dilution method; assay type: functional
[15] = tested on: Enterococcus faecalis; experiment: Bactericidal activity against vancomycin-resistant Enterococcus faecalis clinical isolate 27728 after 24 hrs by two-fold serial dilution method; assay type: functional; conditions: isolate 27728, 24 h
[16] = Hemolytic activity against human RBC at MIC after 1 hr by spectrophotometry; assay type: ADME, cell-based; conditions: erythrocyte
[17] = tested on: Enterococcus faecium; experiment: Bactericidal activity against vancomycin-resistant Enterococcus faecium clinical isolate 16115 after 24 hrs by two-fold serial dilution method; assay type: functional; conditions: isolate 16115, 24 h
[18] = tested on: Enterococcus faecalis; experiment: Antibacterial activity against vancomycin-resistant Enterococcus faecalis clinical isolate 21/235 after overnight incubation by two-fold serial dilution method; assay type: functional
[19] = tested on: Enterococcus faecium; experiment: Bactericidal activity against vancomycin-resistant Enterococcus faecium clinical isolate 6/22 after 24 hrs by two-fold serial dilution method; assay type: functional; conditions: isolate 6/22, 24 h
[20] = tested on: Enterococcus faecalis; experiment: Bactericidal activity against vancomycin-resistant Enterococcus faecalis clinical isolate 22/203 after 24 hrs by two-fold serial dilution method; assay type: functional; conditions: isolate 22/203, 24 h
[21] = tested on: Enterococcus faecium; experiment: Bactericidal activity against vancomycin-resistant Enterococcus faecium clinical isolate 31176 after 24 hrs by two-fold serial dilution method; assay type: functional; conditions: isolate 31176, 24 h
[22] = tested on: Enterococcus; experiment: Bactericidal activity against vancomycin-resistant Enterococcus ATCC 29212 assessed as log reduction at 2 times MIC after 60 to 120 mins by serial dilution method; assay type: functional
In short: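 Time-kill assay: enterococci exposed to peptide at 2× MIC, with viable counts read as log10 CFU/mL over a 60–120 min exposure. Run on ATCC 29212 and a clinical isolate.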

[23] = tested on: Enterococcus faecalis; experiment: Antibacterial activity against vancomycin-resistant Enterococcus faecalis clinical isolate 387702 after overnight incubation by two-fold serial dilution method; assay type: functional
[24] = tested on: Enterococcus; experiment: Antibacterial activity against vancomycin-resistant Enterococcus clinical isolate after 18 to 20 hrs by checkerboard titration method in presence of linezolid; assay type: functional
[25] = tested on: Enterococcus faecium; experiment: Antibacterial activity against vancomycin-resistant Enterococcus faecium clinical isolate 7/27 after overnight incubation by two-fold serial dilution method; assay type: functional
[26] = tested on: Enterococcus faecalis; experiment: Antibacterial activity against vancomycin-resistant Enterococcus faecalis clinical isolate 7079 after overnight incubation by two-fold serial dilution method; assay type: functional
[27] = tested on: Enterococcus faecium; experiment: Antibacterial activity against vancomycin-resistant Enterococcus faecium clinical isolate 31386 after overnight incubation by two-fold serial dilution method; assay type: functional
[28] = tested on: Enterococcus faecium; experiment: Antibacterial activity against vancomycin-resistant Enterococcus faecium clinical isolate 6/22 after overnight incubation by two-fold serial dilution method; assay type: functional
[29] = tested on: Enterococcus faecium; experiment: Bactericidal activity against vancomycin-resistant Enterococcus faecium clinical isolate 15/213 after 24 hrs by two-fold serial dilution method; assay type: functional; conditions: isolate 15/213, 24 h
[30] = tested on: Enterococcus faecalis; experiment: Bactericidal activity against vancomycin-resistant Enterococcus faecalis clinical isolate 7077 after 24 hrs by two-fold serial dilution method; assay type: functional; conditions: isolate 7077, 24 h
[31] = tested on: Enterococcus faecium; experiment: Bactericidal activity against vancomycin-resistant Enterococcus faecium clinical isolate 5484 after 24 hrs by two-fold serial dilution method; assay type: functional; conditions: isolate 5484, 24 h
[32] = tested on: Enterococcus faecium; experiment: Bactericidal activity against vancomycin-resistant Enterococcus faecium clinical isolate 3864 after 24 hrs by two-fold serial dilution method; assay type: functional; conditions: isolate 3864, 24 h
[33] = tested on: Enterococcus faecium; experiment: Bactericidal activity against vancomycin-resistant Enterococcus faecium clinical isolate 14643 after 24 hrs by two-fold serial dilution method; assay type: functional; conditions: isolate 14643, 24 h
[34] = tested on: Enterococcus faecalis; experiment: Bactericidal activity against vancomycin-resistant Enterococcus faecalis clinical isolate 22626 after 24 hrs by two-fold serial dilution method; assay type: functional; conditions: isolate 22626, 24 h
[35] = tested on: Enterococcus faecium; experiment: Antibacterial activity against vancomycin-resistant Enterococcus faecium clinical isolate 13246 after overnight incubation by two-fold serial dilution method; assay type: functional
[36] = tested on: Enterococcus; experiment: Antibacterial activity against vancomycin-resistant Enterococcus ATCC 51299 after 18 to 20 hrs by checkerboard titration method in presence of vancomycin; assay type: functional
[37] = tested on: Enterococcus; experiment: Antibacterial activity against Enterococcus infected in iv dosed Wistar albino rat assessed as reduction in cell count after 1 hr relative to control; assay type: functional, organism-based
In short: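 Female Wistar albino rats, 40−45 days old, 125−150 g, 5 groups of 3. Enterococci grown in MH broth to log phase, spun at 1000g for 15 min, diluted in PBS to 4 × 10^6 CFU/mL and inoculated i.v. Treatment i.v. 1 h later at 12.5, 25 or 37.5 mg/kg. Vehicle was 0.1 mL PBS i.v.; linezolid 25 mg/kg i.v. was the positive control. Tail-vein blood taken 1 h after treatment, plated on blood agar, incubated at 37 °C in ambient air overnight, and colonies counted.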

[38] = tested on: Enterococcus faecium; experiment: Antibacterial activity against vancomycin-resistant Enterococcus faecium clinical isolate 14643 after overnight incubation by two-fold serial dilution method; assay type: functional
[39] = tested on: Enterococcus faecium; experiment: Antibacterial activity against vancomycin-resistant Enterococcus faecium clinical isolate 5484 after overnight incubation by two-fold serial dilution method; assay type: functional

H-RWRLLLLKKH-OH showed an MBC [1] of 25 mg/L, an MIC [2] of 25 mg/L and an MIC [3] of 12.5 mg/L. The MIC [4] was 25 mg/L, the MIC [5] was 12.5 mg/L and the hemolysis at 1 h, 5 times MIC [6] was < 5%. For the same substance, the Activity [7] was 73%, the MBC [8] was 25 mg/L and the MIC [9] was 12.5 mg/L. The MBC [10] was 25 mg/L, the MIC [11] was 12.5 mg/L and the MIC [12] was 6.25 mg/L. The MIC [13] was 12.5 mg/L, the MIC [14] was 6.25 mg/L and the MBC [15] was 25 mg/L. The Activity [16] was “Non-toxic”, the MBC [17] was 25 mg/L and the MIC [18] was 12.5 mg/L. The MBC [19] was 25 mg/L, the MBC [20] was 25 mg/L and the MBC [21] was 25 mg/L. The MBC [22] was 25 mg/L, the MIC [23] was 6.25 mg/L and the “fractional inhibitory concentration index (FICI)” value [24] was 2. For the same substance, the MIC [25] was 12.5 mg/L, the MIC [26] was 12.5 mg/L and the MIC [27] was 6.25 mg/L. For the same substance, the MIC [28] was 12.5 mg/L, the MBC [29] was 25 mg/L and the MBC [30] was 25 mg/L. The MBC [31] was 25 mg/L, the MBC [32] was 25 mg/L and the MBC [33] was 25 mg/L. For the same substance, the MBC [34] was 25 mg/L, the MIC [35] was 12.5 mg/L and the “fractional inhibitory concentration index (FICI)” value [36] was 0.06. The Activity [37] was “Dose-dependent effect”, the MIC [38] was 6.25 mg/L and the MIC [39] was 12.5 mg/L.
